Reference: ChEMBL document CHEMBL1914360, “Synthesis and anticancer activity of 5'-chloromethylphosphonates of 3'-azido-3'-deoxythymidine (AZT)” (Bioorg Med Chem, 2011)
Converted amounts (≈) assume the structure as drawn.

Assays:
KB = test: Cytotoxicity against human KB cells assessed as cell survival after 72 hrs by sulforhodamine B colorimetric assay; assay type: functional, cell-based
Outline: (§1)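 SRB protein-stain assay: KB cells grown in RPMI 1640 and MCF-7 in DMEM, each with 10% FBS, 1% L-glutamine and 1% penicillin/streptomycin, at 37 °C. About 10,000 cells per well were left 24 h, then exposed 72 h to six concentrations ([…]), with DMSO ≤0.1%. Cells were TCA-fixed 1 h at 4 °C and stained 30 min at RT. OD was read at 490 nm, survival taken as % of untreated control, and each experiment run three times.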

MCF7 = test: Cytotoxicity against human MCF7 cells assessed as cell survival after 72 hrs by sulforhodamine B colorimetric assay; assay type: functional, cell-based; settings: MCF7, 72 h; outline: as §1
[1] = Apparent permeability from basolateral to apical side of the human Caco2 cells at 100 uM after 30 mins by HPLC method; assay type: ADME, cell-based; settings: Caco-2
Outline: (§2)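 Caco-2 monolayers grown on polycarbonate membranes (0.4 µm pores) and used 21 days post-seeding; only monolayers with TEER above 800 Ω·cm² were used. Cells washed and pre-incubated 30 min at 37 °C. Compound at 100 µM in HBSS with 10 mM HEPES, pH 7.4, added to the donor side; shaken at 37 °C. Acceptor sampled every 15 min and analysed by HPLC. Papp reported as mean ± SD, n = 3.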

[2] = Apparent permeability from apical to basolateral side of the human Caco2 cells at 100 uM after 30 mins by HPLC method; assay type: ADME, cell-based; settings: Caco-2; outline: as §2
Caco-2 = test: Cytotoxicity against human Caco2 cells at 100 uM; assay type: cell-based; settings: caco-2, 100 µM
Outline: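 Caco-2 monolayers were exposed for 2 h to compound at 100 µM in transport medium (HBSS with 10 mM HEPES, pH 7.4). This served as a pre-check before transport studies. Monolayer integrity was checked by TEER before and after the experiments.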

[3] = Oral bioavailability in human; assay type: ADME, organism-based; settings: in vivo

| bioavailability [3] [%] | SMILES | IC50 (KB) [µg/mL] | IC50 (MCF7) [µg/mL] | Papp B→A at 0.5 h, 100 µM [1] [×10⁻⁶ cm/s] | Papp A→B at 0.5 h, 100 µM [2] [×10⁻⁶ cm/s] | Activity (Caco-2) |
| --- | --- | --- | --- | --- | --- | --- |
| – | C=CCNP(=O)(CCl)OC[C@H]1O[C@@H](n2cc(C)c(=O)[nH]c2=O)C[C@@H]1N=[N+]=[N-] (some centres not stated) | 47 (≈ 112 µM) | 34 (≈ 81.2 µM) | – | – | – |
| – | Nc1ccn([C@@H]2O[C@H](CO)[C@@H](O)[C@@H]2O)c(=O)n1 [CYTARABINE] | 0.99 (≈ 4.07 µM) | 0.93 (≈ 3.82 µM) | – | – | – |
| – | CCCNP(=O)(CCl)OC[C@H]1O[C@@H](n2cc(C)c(=O)[nH]c2=O)C[C@@H]1N=[N+]=[N-] (some centres not stated) | 5.8 (≈ 13.8 µM) | 3.7 (≈ 8.79 µM) | 16.1 | 3.22 | Non-toxic |
| – | CCNP(=O)(CCl)OC[C@H]1O[C@@H](n2cc(C)c(=O)[nH]c2=O)C[C@@H]1N=[N+]=[N-] (some centres not stated) | > 100 | > 100 | – | – | – |
| – | CNP(=O)(CCl)OC[C@H]1O[C@@H](n2cc(C)c(=O)[nH]c2=O)C[C@@H]1N=[N+]=[N-] (some centres not stated) | 52 (≈ 132 µM) | 63.2 (≈ 161 µM) | – | – | – |
| – | Cc1cn([C@H]2C[C@H](N=[N+]=[N-])[C@@H](COP(=O)(CCl)NC(C)C)O2)c(=O)[nH]c1=O (some centres not stated) | 12.1 (≈ 28.8 µM) | 12.8 (≈ 30.4 µM) | 18 | 3.36 | Non-toxic |
| – | Cc1cn([C@H]2C[C@H](N=[N+]=[N-])[C@@H](COP(=O)(CCl)NCCc3ccccc3)O2)c(=O)[nH]c1=O (some centres not stated) | > 100 | > 100 | – | – | – |
| – | Cc1cn([C@H]2C[C@H](N=[N+]=[N-])[C@@H](COP(=O)(CCl)NCCc3c[nH]c4ccccc34)O2)c(=O)[nH]c1=O (some centres not stated) | 80 (≈ 153 µM) | > 100 | – | – | – |
| – | Cc1cn([C@H]2C[C@H](N=[N+]=[N-])[C@@H](COP(=O)(CCl)N(C)C)O2)c(=O)[nH]c1=O (some centres not stated) | 65 (≈ 160 µM) | 22.8 (≈ 56.1 µM) | – | – | – |
| 63 | Cc1cn([C@H]2C[C@H](N=[N+]=[N-])[C@@H](CO)O2)c(=O)[nH]c1=O [ZIDOVUDINE] | 3.12 (≈ 11.7 µM) | 2.6 (≈ 9.73 µM) | – | 2.85 | – |
| – | CCCCNP(=O)(CCl)OC[C@H]1O[C@@H](n2cc(C)c(=O)[nH]c2=O)C[C@@H]1N=[N+]=[N-] (some centres not stated) | 77 (≈ 177 µM) | 82 (≈ 189 µM) | – | – | – |
| – | CCN(CC)P(=O)(CCl)OC[C@H]1O[C@@H](n2cc(C)c(=O)[nH]c2=O)C[C@@H]1N=[N+]=[N-] (some centres not stated) | 85 (≈ 195 µM) | 67 (≈ 154 µM) | – | – | – |
